Laboratory results from ChEMBL document CHEMBL4354800, “Amphiphilic nebramine-based hybrids Rescue legacy antibiotics from intrinsic resistance in multidrug-resistant Gram-negative bacilli” (Eur J Med Chem, 2019).

How the values were obtained:
HEK293 = test: Cytotoxicity against HEK293 cells at 50 uM incubated for 48 hrs by PrestoBlue dye based fluorescence assay; format: cell-based; settings: human, hek293, 48 h
Pseudomonas aeruginosa [1] = test: Synergistic antibacterial activity against MDR/XDR Pseudomonas aeruginosa isolate 91433 devoid of GyrA T83I mutant assessed as fractional inhibitory concentration index in presence of rifampicin incubated for 18 hrs by broth microdilution method; format: functional
Summary of the method: (§1)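 Checkerboard synergy assay. Antibiotic and adjuvant in twofold dilutions in Mueller-Hinton broth. Inoculum 5 × 10^5 CFU/mL from a 0.5 McFarland suspension, 18 h at 37 °C, MIC read by turbidity and confirmed at 590 nm. FIC = MIC in combination / MIC alone for each agent, FICI = sum. Interpreted as ≤0.5 synergy, 0.5–4 no interaction, >4 antagonism.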

Pseudomonas aeruginosa [2] = test: Synergistic antibacterial activity against MDR/XDR Pseudomonas aeruginosa isolate 100036 harboring T83I mutant assessed as fractional inhibitory concentration index in presence of rifampicin incubated for 18 hrs by broth microdilution method; format: functional; summary of the method: as §1
Pseudomonas aeruginosa [3] = test: Synergistic antibacterial activity against MDR/XDR Pseudomonas aeruginosa isolate PA262-101856 harboring GyrA T83I mutant assessed as fractional inhibitory concentration index in presence of ciprofloxacin incubated for 18 hrs by broth microdilution method; format: functional; summary of the method: as §1
Pseudomonas aeruginosa [4] = test: Synergistic antibacterial activity against wild type Pseudomonas aeruginosa PAO1 assessed as fractional inhibitory concentration index in presence of rifampicin incubated for 18 hrs by broth microdilution method; format: functional; summary of the method: as §1
Pseudomonas aeruginosa [5] = test: Antimicrobial activity against wild type Pseudomonas aeruginosa PAO1 incubated for 18 hrs by broth microdilution method; format: functional; settings: PAO1, 18 h
Summary of the method: (§2)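 Broth microdilution per CLSI: overnight cultures set to 0.5 McFarland in saline, diluted 1:50 in Mueller-Hinton broth to a final 5 × 10^5 CFU/mL, added to 2-fold serial dilutions, incubated 18 h at 37 °C; MIC is the lowest concentration without visible turbidity, confirmed at 590 nm.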

Pseudomonas aeruginosa [6] = test: Synergistic antibacterial activity against MDR/XDR Pseudomonas aeruginosa isolate 101243 devoid of GyrA T83I mutant assessed as fractional inhibitory concentration index in presence of ciprofloxacin incubated for 18 hrs by broth microdilution method; format: functional; summary of the method: as §1
Pseudomonas aeruginosa [7] = test: Synergistic antibacterial activity against MDR/XDR Pseudomonas aeruginosa isolate PA260-97103 harboring GyrA T83I mutant assessed as fractional inhibitory concentration index in presence of ciprofloxacin incubated for 18 hrs by broth microdilution method; format: functional; summary of the method: as §1
Pseudomonas aeruginosa [8] = test: Synergistic antibacterial activity against MDR/XDR Pseudomonas aeruginosa isolate PA262-101856 harboring GyrA T83I mutant assessed as fractional inhibitory concentration index in presence of minocycline incubated for 18 hrs by broth microdilution method; format: functional; summary of the method: as §1
Klebsiella pneumoniae [9] = test: Antimicrobial activity against Klebsiella pneumoniae 116381 incubated for 18 hrs by broth dilution method; format: functional; settings: Klebsiella pneumoniae, 116381, 18 h
Summary of the method: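 CLSI broth microdilution. Overnight cultures were adjusted to 0.5 McFarland in saline, diluted 1:50 in Mueller-Hinton broth, and inoculated at a final 5 × 10^5 CFU/mL. Compounds were tested as 2-fold serial dilutions and incubated 18 h at 37 °C. MIC was the lowest concentration with no visible turbidity, confirmed by absorbance at 590 nm.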

Enterobacter cloacae [10] = test: Synergistic antibacterial activity against Enterobacter cloacae 117029 assessed as fractional inhibitory concentration index in presence of rifampicin incubated for 18 hrs by broth dilution method; format: functional
Summary of the method: (§3)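 Checkerboard titration of the adjuvant against the antibiotic, run under the CLSI microdilution conditions (MHB, 5 × 10^5 CFU/mL, 18 h, 37 °C). Each agent's FIC is its MIC in combination divided by its MIC alone; FICI is the sum of the two FICs. FICI ≤0.5 was read as synergy, >0.5–4.0 as no interaction, and >4.0 as antagonism.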

Pseudomonas aeruginosa [11] = test: Synergistic antibacterial activity against MDR/XDR Pseudomonas aeruginosa isolate PA259-96918 harboring T83I mutant assessed as fractional inhibitory concentration index in presence of rifampicin incubated for 18 hrs by broth microdilution method; format: functional; summary of the method: as §1
Enterobacter cloacae [12] = test: Synergistic antibacterial activity against Enterobacter cloacae 117029 assessed as fractional inhibitory concentration index in presence of minocycline incubated for 18 hrs by broth dilution method; format: functional; summary of the method: as §3
Pseudomonas aeruginosa [13] = test: Synergistic antibacterial activity against MDR/XDR Pseudomonas aeruginosa isolate 101243 devoid of GyrA T83I mutant assessed as fractional inhibitory concentration index in presence of rifampicin incubated for 18 hrs by broth microdilution method; format: functional; summary of the method: as §1
Pseudomonas aeruginosa [14] = test: Antimicrobial activity against MDR/XDR Pseudomonas aeruginosa isolate PA259-96918 harboring GyrA Thr83Ile mutant incubated for 18 hrs by broth microdilution method; format: functional; settings: isolate PA259-96918, 18 h; summary of the method: as §2
Pseudomonas aeruginosa [15] = test: Synergistic antibacterial activity against MDR/XDR Pseudomonas aeruginosa isolate PA264-104354 harboring GyrA T83I mutant assessed as fractional inhibitory concentration index in presence of minocycline incubated for 18 hrs by broth microdilution method; format: functional; summary of the method: as §1
Pseudomonas aeruginosa [16] = test: Synergistic antibacterial activity against MDR/XDR Pseudomonas aeruginosa isolate 101885 harboring T83I mutant assessed as fractional inhibitory concentration index in presence of rifampicin incubated for 18 hrs by broth microdilution method; format: functional; summary of the method: as §1
Pseudomonas aeruginosa [17] = test: Synergistic antibacterial activity against MDR/XDR Pseudomonas aeruginosa isolate PA259-96918 harboring GyrAT83I mutant assessed as fractional inhibitory concentration index in presence of minocycline incubated for 18 hrs by broth microdilution method; format: functional; summary of the method: as §1
[18] = Retention time of the compound by HPLC analysis; format: physicochemical
Pseudomonas aeruginosa [19] = test: Synergistic antibacterial activity against MDR/XDR Pseudomonas aeruginosa isolate 101243 devoid of GyrA T83I mutant assessed as fractional inhibitory concentration index in presence of minocycline incubated for 18 hrs by broth microdilution method; format: functional; summary of the method: as §1
Klebsiella pneumoniae [20] = test: Synergistic antibacterial activity against Klebsiella pneumoniae 116381 assessed as fractional inhibitory concentration index in presence of minocycline incubated for 18 hrs by broth dilution method; format: functional; summary of the method: as §3
HepG2 = test: Cytotoxicity against human HepG2 cells at 50 uM incubated for 48 hrs in presence of 50 uM rifampicin by PrestoBlue dye based fluorescence assay; format: cell-based; settings: hepg2, 48 h
Pseudomonas aeruginosa [21] = test: Synergistic antibacterial activity against MDR/XDR Pseudomonas aeruginosa isolate PA262-101856 harboring GyrA T83I mutant assessed as fractional inhibitory concentration index in presence of moxifloxacin incubated for 18 hrs by broth microdilution method; format: functional; summary of the method: as §1
Pseudomonas aeruginosa [22] = test: Antimicrobial activity against MDR/XDR Pseudomonas aeruginosa isolate PA260-97103 harboring GyrA Thr83Ile mutant incubated for 18 hrs by broth microdilution method; format: functional; settings: isolate PA260-97103, 18 h; summary of the method: as §2
Pseudomonas aeruginosa [23] = test: Synergistic antibacterial activity against MDR/XDR Pseudomonas aeruginosa isolate 91433 devoid of GyrA T83I mutant assessed as fractional inhibitory concentration index in presence of moxifloxacin incubated for 18 hrs by broth microdilution method; format: functional; summary of the method: as §1
Pseudomonas aeruginosa [24] = test: Synergistic antibacterial activity against wild type Pseudomonas aeruginosa PAO1 assessed as fractional inhibitory concentration index in presence of minocycline incubated for 18 hrs by broth microdilution method; format: functional; summary of the method: as §3
Pseudomonas aeruginosa [25] = test: Synergistic antibacterial activity against MDR/XDR Pseudomonas aeruginosa isolate PA259-96918 harboring GyrA T83I mutant assessed as fractional inhibitory concentration index in presence of moxifloxacin incubated for 18 hrs by broth microdilution method; format: functional; summary of the method: as §1

SMILES | Activity (HEK293) | fractional inhibitory concentration index (FICI) (Pseudomonas aeruginosa [1]) | fractional inhibitory concentration index (FICI) (Pseudomonas aeruginosa [2]) | fractional inhibitory concentration index (FICI) (Pseudomonas aeruginosa [3]) | fractional inhibitory concentration index (FICI) (Pseudomonas aeruginosa [4]) | MIC (Pseudomonas aeruginosa [5]) [µg/mL] | fractional inhibitory concentration index (FICI) (Pseudomonas aeruginosa [6]) | fractional inhibitory concentration index (FICI) (Pseudomonas aeruginosa [7]) | fractional inhibitory concentration index (FICI) (Pseudomonas aeruginosa [8]) | MIC (Klebsiella pneumoniae [9]) [µg/mL] | fractional inhibitory concentration index (FICI) (Enterobacter cloacae [10]) | fractional inhibitory concentration index (FICI) (Pseudomonas aeruginosa [11]) | fractional inhibitory concentration index (FICI) (Enterobacter cloacae [12]) | fractional inhibitory concentration index (FICI) (Pseudomonas aeruginosa [13]) | MIC (Pseudomonas aeruginosa [14]) [µg/mL] | fractional inhibitory concentration index (FICI) (Pseudomonas aeruginosa [15]) | fractional inhibitory concentration index (FICI) (Pseudomonas aeruginosa [16]) | fractional inhibitory concentration index (FICI) (Pseudomonas aeruginosa [17]) | Retention_time [18] [min] | fractional inhibitory concentration index (FICI) (Pseudomonas aeruginosa [24]) | other results
COc1c(N2C[C@@H]3CCCN(CCCCCCCCCCCCO[C@@H]4[C@@H](O)[C@H](N)C[C@H](N)[C@H]4O[C@H]4O[C@H](CN)[C@@H](O)C[C@H]4N)[C@@H]3C2)c(F)cc2c(=O)c(C(=O)O)cn(C3CC3)c12.Cl.Cl.Cl.Cl.Cl | Non-Toxic | 0.16 | 0.01 | 0.25 - 0.28 | 0.07 | 32 | 0.25 | 0.25 | 0.03 - 0.05 | > 256 | 0.06 | 0.004 - 0.01 | 0.19 | 0.13 | > 256 | 0.05 | 0.05 | 0.03 - 0.04 | 14.585 | 0.38 | fractional inhibitory concentration index (FICI) (Pseudomonas aeruginosa [19]): 0.13; fractional inhibitory concentration index (FICI) (Klebsiella pneumoniae [20]): 0.063 - 78; Activity (HepG2): Non-Toxic; fractional inhibitory concentration index (FICI) (Pseudomonas aeruginosa [21]): 0.13 - 0.16; MIC (Pseudomonas aeruginosa [22]): 32 µg/mL; fractional inhibitory concentration index (FICI) (Pseudomonas aeruginosa [23]): 0.31; fractional inhibitory concentration index (FICI) (Pseudomonas aeruginosa [25]): 0.06 - 0.07
Cl.Cl.Cl.Cl.Cl.NC[C@H]1O[C@H](O[C@H]2[C@H](OCCCCCCCCCCCCN3CCN(c4cc5c(cc4F)c(=O)c(C(=O)O)cn5C4CC4)CC3)[C@@H](O)[C@H](N)C[C@@H]2N)[C@H](N)C[C@@H]1O | Non-Toxic |  |  |  | 0.047 | 64 |  |  |  | > 128 | 0.023 | 0.008 - 0.016 | 0.125 |  | > 128 | 0.039 |  | 0.031 - 0.063 | 14.945 | 0.047 | fractional inhibitory concentration index (FICI) (Klebsiella pneumoniae [20]): 0.063 - 0.07; Activity (HepG2): Non-Toxic
Cl.Cl.Cl.Cl.Cl.Cl.NC[C@H]1O[C@H](O[C@H]2[C@H](OCCCCCCCCCCN3CCN(Cc4cccc5ccccc45)CC3)[C@@H](O)[C@H](N)C[C@@H]2N)[C@H](N)C[C@@H]1O |  | 0.5 | 0.004 - 0.012 | 0.13 | 0.02 | 256 | 0.16 | 0.38 | 0.04 |  |  | 0.004 - 0.006 |  | 0.05 | > 512 |  | 0.02 | 0.016 - 0.031 | 12.917 | 0.09 | fractional inhibitory concentration index (FICI) (Pseudomonas aeruginosa [19]): 0.09; fractional inhibitory concentration index (FICI) (Pseudomonas aeruginosa [21]): 0.09; MIC (Pseudomonas aeruginosa [22]): 32 µg/mL; fractional inhibitory concentration index (FICI) (Pseudomonas aeruginosa [23]): 0.25; fractional inhibitory concentration index (FICI) (Pseudomonas aeruginosa [25]): 0.016 - 0.023
